Legend:
[1] = Cytotoxicity against human MT4 cells assessed as cell viability by MTT assay; type: cell-based
Procedure, shortened: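 Mock-infected MT-4 cells exposed to a range of compound concentrations. Viable cells measured by MTT colorimetry at day 5. CC₅₀ = concentration causing 50% death of non-infected cells. Means of two to three independent experiments, each in triplicate.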

[2] = test system: Human immunodeficiency virus 1; test: Antiviral activity against HIV1 NL4.3 infected in human MT4 cells assessed as inhibition of virus-induced cell death measured after 5 days of infection by MTT method; type: functional, organism-based; conditions: Human immunodeficiency virus 1, NL4.3, MT4, 120 h
Procedure, shortened: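 Lymphoid MT-4 cells (NIH AIDS Reagent Program) infected with HIV-1 NL4-3 in the presence of varying compound concentrations. On day 5 post-infection, viable cells were counted by MTT tetrazolium colorimetry. EC₅₀ = concentration inhibiting virus-induced cell death by 50%. Means of two to three independent experiments, each in triplicate.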

[3] = Selectivity index, ratio of CC50 for human MT4 cells to EC50 for HIV1 NL4.3 infected in human MT4 cells; type: toxicity, cell-based; conditions: read-out: Ratio CC50/EC50
Procedure, shortened: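 Ratio CC₅₀/EC₅₀. CC₅₀ is from mock-infected MT-4 cells and EC₅₀ from HIV-1 NL4-3-infected MT-4 cells, both read by MTT at day 5 post-infection.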

[4] = test system: Human immunodeficiency virus 1; test: Antiviral activity against HIV1 3B infected in human CEM cells assessed as protection of cells monitored by giant cell formation by microscopy; type: functional, organism-based; conditions: Human immunodeficiency virus 1, 3B, CCRF-CEM
Procedure, shortened: (§1)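 Human CEM cultures (~3 × 10⁵ cells/mL) infected with ~100 CCID₅₀ per mL of HIV-1 IIIB or HIV-2 ROD, seeded with serial compound dilutions. Incubated 4 days at 37 °C; syncytium (giant cell) formation scored by microscopy. EC₅₀ = concentration protecting cells from viral cytopathicity by 50%. Means of two to three independent experiments, each in triplicate.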

[5] = test system: Human immunodeficiency virus 2; test: Antiviral activity against HIV-2 ROD infected in human CEM cells assessed as protection of cells monitored by giant cell formation by microscopy; type: functional, organism-based; conditions: Human immunodeficiency virus 2, ISOLATE ROD, CCRF-CEM; procedure, shortened: as §1
[6] = test system: Human immunodeficiency virus 1; test: Antiviral activity against HIV1 harboring reverse transcriptase K103N mutant infected in human MT4 cells assessed as inhibition of virus-induced cell death measured after 5 days of infection by MTT method; type: functional, organism-based; conditions: Human immunodeficiency virus 1, MT4, 120 h
Procedure, shortened: (§2)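 MT-4 cells infected with the named NNRTI-resistant HIV-1 RT mutant strain, in the presence of a range of compound concentrations. Viable cells counted at day 5 post-infection by tetrazolium (MTT) colorimetry. […] Mean of 2–3 independent experiments, each in triplicate.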

[7] = test system: Human immunodeficiency virus 1; test: Antiviral activity against HIV1 harboring reverse transcriptase Y181C mutant infected in human MT4 cells assessed as inhibition of virus-induced cell death measured after 5 days of infection by MTT method; type: functional, organism-based; conditions: Human immunodeficiency virus 1, MT4, 120 h; procedure, shortened: as §2
[8] = test system: Human immunodeficiency virus 1; test: Antiviral activity against HIV1 harboring reverse transcriptase […] mutant infected in human MT4 cells assessed as inhibition of virus-induced cell death measured after 5 days of infection by MTT method; type: functional, organism-based; conditions: Human immunodeficiency virus 1, MT4, 120 h; procedure, shortened: as §2
[9] = test system: Human immunodeficiency virus 1; test: Antiviral activity against HIV1 harboring reverse transcriptase K103N/Y181C double mutant infected in human MT4 cells assessed as inhibition of virus-induced cell death measured after 5 days of infection by MTT method; type: functional, organism-based; conditions: Human immunodeficiency virus 1, MT4, 120 h; procedure, shortened: as §2
[10] = test system: Human immunodeficiency virus 1; test: Ratio of EC50 for HIV1 harboring reverse transcriptase K103N/Y181C double mutant to EC50 for wild type HIV1 NL4.3; type: functional
Procedure, shortened: (§3)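 Fold change is the EC50 against the named mutant strain divided by the EC50 against wild-type HIV-1 NL4-3. […] Means of 2–3 independent experiments in triplicate.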

[11] = test system: Human immunodeficiency virus 1; test: Ratio of EC50 for HIV1 harboring reverse transcriptase K103N mutant to EC50 for wild type HIV1 NL4.3; type: functional; procedure, shortened: as §3
[12] = test system: Human immunodeficiency virus 1; test: Ratio of EC50 for HIV1 harboring reverse transcriptase Y181C mutant to EC50 for wild type HIV1 NL4.3; type: functional; procedure, shortened: as §3
[13] = test system: Human immunodeficiency virus 1; test: Ratio of EC50 for HIV1 harboring reverse transcriptase […] mutant to EC50 for wild type HIV1 NL4.3; type: functional; procedure, shortened: as §3
[14] = target: T1, Human immunodeficiency virus type 1 reverse transcriptase (Human immunodeficiency virus 1, UniProt Q72547); test: Inhibition of HIV1 wild-type reverse transcriptase using [3H]dTTP by scintillation counting
[15] = target: Human immunodeficiency virus type 1 reverse transcriptase (Human immunodeficiency virus 1, UniProt Q72547, K103N); test: Inhibition of HIV1 wild-type reverse transcriptase K103N mutant using [3H]dTTP by scintillation counting
[16] = target: T1, Human immunodeficiency virus type 1 reverse transcriptase; test: Inhibition of HIV1 wild-type reverse transcriptase Y181I/Y181C mutant using [3H]dTTP by scintillation counting
[17] = target: Human immunodeficiency virus type 1 reverse transcriptase (Human immunodeficiency virus 1, UniProt Q72547, L100I); test: Inhibition of HIV1 wild-type reverse transcriptase L100I mutant using [3H]dTTP by scintillation counting
Procedure, shortened: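 RNA-dependent DNA polymerase activity of recombinant RT (2–4 nM) on poly(rA)/oligo(dT) 10:1 with [3H]dTTP (1 Ci/mmol). Incubation at 37 °C. Acid-insoluble radioactivity collected on GF/C filters after 5% cold TCA, counted by scintillation.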

[18] = test system: Human immunodeficiency virus 1; test: Ratio of efavirenz EC50 to compound EC50 for HIV1 harboring reverse transcriptase K103N mutant infected in human MT4 cells; type: functional
[19] = test system: Human immunodeficiency virus 1; test: Ratio of AZT EC50 to compound EC50 for HIV1 harboring reverse transcriptase K103N mutant infected in human MT4 cells; type: functional
[20] = test system: Human immunodeficiency virus 1; test: Ratio of efavirenz EC50 to compound EC50 for HIV1 harboring reverse transcriptase Y181C mutant infected in human MT4 cells; type: functional
[21] = test system: Human immunodeficiency virus 1; test: Ratio of efavirenz EC50 to compound EC50 for HIV1 harboring reverse transcriptase L100I mutant infected in human MT4 cells; type: functional
[22] = test system: Human immunodeficiency virus 1; test: Antiviral activity against HIV1 harboring reverse transcriptase Y188L mutant infected in human MT4 cells assessed as inhibition of virus-induced cell death measured after 5 days of infection by MTT method; type: functional, organism-based; conditions: Human immunodeficiency virus 1, MT4, 120 h; procedure, shortened: as §2
[23] = test system: Human immunodeficiency virus 1; test: Ratio of EC50 for HIV1 harboring reverse transcriptase Y188L mutant to EC50 for wild type HIV1 NL4.3; type: functional; procedure, shortened: as §3
[24] = test system: Human immunodeficiency virus 1; test: Ratio of EC50 for HIV1 harboring reverse transcriptase K103N mutant to EC50 for wild type HIV1 3B; type: functional
[25] = test system: Human immunodeficiency virus 1; test: Ratio of efavirenz EC50 to compound EC50 for HIV1 harboring reverse transcriptase Y188L mutant infected in human MT4 cells; type: functional

SMILES	CC50 [1]	EC50 [2]	EC50 [4]	EC50 [6]	EC50 [7]	EC50 [8]	EC50 [9]	Ratio EC50 [10]	Ratio EC50 [11]	Ratio EC50 [12]	Ratio EC50 [13]	IC50 [14]	IC50 [15]	IC50 [16]	Ratio EC50 [18]	Ratio EC50 [19]	EC50 [22]	Ratio EC50 [23]	further results
Cc1cc(C)cc(S(=O)(=O)c2c(C(=O)NCc3cccc(F)c3)[nH]c3ccc(Cl)cc23)c1	> 53.1 µM	0.68 nM	4.3 nM	4.4 nM	4.3 nM	5 nM	13900 nM	20391	6.5	6.3	7.4	70 nM	160 nM	> 20000 nM	>546	> 3			selectivity ratio [3]: > 78100; EC50 [5]: > 10 µM; IC50 [17]: 40 nM; Ratio EC50 [20]: 37; Ratio EC50 [21]: 10
Cc1cc(C)cc(S(=O)(=O)c2c(C(=O)NC(C)Cc3ccccc3)[nH]c3ccc(Cl)cc23)c1 (racemic)			91 nM	530 nM	> 1000 nM	380 nM	> 2080 nM	23		>11	4.2						> 1000 nM	>11	Ratio EC50 [24]: 5.8
Cc1cc(C)cc(S(=O)(=O)c2c(C(=O)NCc3ccc(N)cc3)[nH]c3ccc(Cl)cc23)c1	6.37 µM	0.21 nM		4.2 nM	11 nM		598 nM	2847	20	52		7.7 nM	34 nM	201 nM	> 546	>3	491 nM	2338	Ratio EC50 [25]: 1.5
